Data from ChEMBL document CHEMBL5360632, “Quinazolinone Compounds Have Potent Antiviral Activity against Zika and Dengue Virus” (J Med Chem, 2023).
The source made the active and inactive calls. The calls are words filed in the database; no cut-off is given here.

Key:
Zika virus [1] = assay: Antiviral activity against ZIKV FLR infected in human U87 cells assessed as inhibition of viral replication at 3 uM pretreated with compounds for 2 hrs followed by replacement with fresh medium containing compound and measured after 48 hrs by MTT assay relative to control; type: functional; settings: U-87 MG, time 50 hrs
How it was run: (§1)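 Monolayers of 2 × 10^4 cells/well in DMEM with 2% FBS. Infected at 0.1 MOI together with compound for 2h. Wells washed with PBS, then fresh medium with compound added in duplicate and incubated 48h at 37 °C. Supernatant titred by end-point dilution: half-log dilutions on Vero monolayers in quadruplicate for 5–7 days, CPE by microscope then MTT. TCID50 compared with untreated; EC50 from dose-response fit of ≥2 independent experiments.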

Zika virus [2] = assay: Antiviral activity against ZIKV FLR infected in human U87 cells assessed as inhibition of viral replication pretreated with compounds for 2 hrs followed by replacement with fresh medium containing compound and measured after 48 hrs by MTT assay; type: functional, organism-based; settings: U-87 MG; how it was run: as §1
U-87 MG = assay: Cytotoxicity against human U87 cells assessed as reduction in cell viability; type: toxicity, cell-based; settings: u-87mg atcc
Zika virus [3] = assay: Antiviral activity against ZIKV FLR infected in Vero cells assessed as reduction in viral titer at 1 uM preinoculated virus for 2 hrs with cells followed by washout of unattached viruses and further incubated with compound for 48 hrs by MTT assay relative to control; type: functional; parameters: scale not given: the % may be the effect or the level left
How it was run: (§2)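 Cells inoculated with 0.1 MOI virus for 2h, then unattached virus removed by PBS wash. Compound at 1 μM added either right after washout (0h-posttreatment) or 2h after washout (2h-posttreatment). Incubated to 48h at 37 °C, then supernatant TCID50 determined by end-point dilution with CPE/MTT read-out in quadruplicate on Vero cells, relative to untreated.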

Zika virus [4] = assay: Antiviral activity against ZIKV […] infected in Vero cells assessed as reduction in viral titer at 1 uM preinoculated virus for 2 hrs with cells followed by washout of unattached viruses and further incubated with compound for 46 hrs starting from 2 hrs post washout by MTT assay relative to control; type: functional; parameters: scale not given: the % may be the effect or the level left; how it was run: as §2
Zika virus [5] = assay: Antiviral activity against ZIKV FLR infected in Vero cells assessed as reduction in number of viral RNA copies by qRT-PCR analysis; type: functional, organism-based; settings: dose 0.3-10 µM
How it was run: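 Viral RNA measured in cell supernatant after compound treatment. Copies/mL calculated from a standard curve.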

Zika virus [6] = assay: (§3) Antiviral activity against ZIKV FLR infected in Vero cells assessed as inhibition of viral replication by measuring reduction in cytopathic effect at >=3 uM preincubated with compounds for 2 hrs followed by replacement with fresh media containing compounds and measured after 48 hrs by MTT assay relative to control; type: functional; parameters: scale not given: the % may be the effect or the level left; settings: time 50 hrs; how it was run: as §1
Zika virus [7] = assay: Antiviral activity against ZIKV FLR infected in human U87 cells assessed as inhibition of viral replication at 1 uM pretreated with compounds for 2 hrs followed by replacement with fresh medium containing compound and measured after 48 hrs by MTT assay relative to control; type: functional; settings: U-87 MG, time 50 hrs; how it was run: as §1
Zika virus [8] = assay: Antiviral activity against ZIKV FLR infected in mosquito C6/36 cells assessed as inhibition of viral replication pretreated with compounds for 2 hrs followed by replacement with fresh medium containing compound and measured after 48 hrs bt MTT assay; type: functional, organism-based; how it was run: as §1
Zika virus [9] = assay: Antiviral activity against ZIKV FLR infected in human U87 cells assessed as inhibition of viral replication at 10 uM pretreated with compounds for 2 hrs followed by replacement with fresh medium containing compound and measured after 48 hrs by MTT assay relative to control; type: functional; settings: U-87 MG, time 50 hrs; how it was run: as §1
Zika virus [10] = assay: as §3, with “10” for “>=3”; type: functional; settings: time 50 hrs; how it was run: as §1
Zika virus [11] = assay: Antiviral activity against ZIKV FLR infected in Vero cells assessed as reduction in NS5 viral protein level at 1 to 3 uM incubated for 48 hrs by Western blot analysis; type: functional, organism-based; settings: dose 1-3 µM
How it was run: (§4)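 8 × 10^5 Vero cells infected at MOI 0.1 for 2h. Virus removed and cells cultured 48h in fresh medium with 2% FBS plus compound. Cells lysed in ice-cold RIPA buffer and equal total protein separated by SDS-PAGE, then transferred to PVDF. Probed with antibodies to ZIKV NS3, capsid and NS5, with β-actin as loading reference.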

Zika virus [12] = assay: Antiviral activity against ZIKV FLR infected in Vero cells assessed as inhibition of viral replication by measuring reduction in cytopathic effect preincubated with compounds for 2 hrs followed by replacement with fresh media containing compounds and measured after 48 hrs by MTT assay; type: functional, organism-based; how it was run: as §1
dengue virus type 2 = assay: Antiviral activity against Dengue virus serotype 2 K0049 infected in Vero cells assessed as inhibition of viral replication pretreated for 2 hrs followed by replacement with fresh medium containing compound and measured after 48 hrs by MTT assay; type: functional, organism-based; how it was run: as §1
Zika virus [13] = assay: Antiviral activity against ZIKV FLR infected in Vero cells assessed as reduction in NS3 viral protein level at 1 to 3 uM incubated for 48 hrs by Western blot analysis; type: functional, organism-based; settings: dose 1-3 µM; how it was run: as §4
Zika virus [14] = assay: as §3, with “0.3” for “>=3”; type: functional; parameters: scale not given: the % may be the effect or the level left; settings: time 50 hrs; how it was run: as §1
Zika virus [15] = assay: as §3, with “1” for “>=3”; type: functional; settings: time 50 hrs; how it was run: as §1
Zika virus [16] = assay: Antiviral activity against ZIKV FLR infected in human U87 cells assessed as inhibition of viral replication at 0.3 uM pretreated with compounds for 2 hrs followed by replacement with fresh medium containing compound and measured after 48 hrs by MTT assay relative to control; type: functional; settings: U-87 MG, time 50 hrs; how it was run: as §1
Zika virus [17] = assay: Antiviral activity against ZIKV HN16 infected in Vero cells assessed as inhibition of viral replication by measuring reduction in cytopathic effect preincubated with compounds for 2 hrs followed by replacement with fresh media containing compounds and measured after 48 hrs by MTT assay; type: functional, organism-based; how it was run: as §1
Zika virus [18] = assay: Antiviral activity against ZIKV FLR infected in Vero cells assessed as inhibition of viral replication by measuring reduction in cytopathic effect at 1 uM preincubated with compounds for 2 hrs followed by replacement with fresh media containing compounds and further incubated for 48 hrs in presence of 1 mM GSH by MTT assay; type: functional, organism-based; settings: time 50.0 hrs; how it was run: as §1
dengue virus type 3 = assay: Antiviral activity against Dengue virus serotype 3 7431 infected in Vero cells assessed as inhibition of viral replication pretreated for 2 hrs followed by replacement with fresh medium containing compound and measured after 48 hrs by MTT assay; type: functional, organism-based; settings: Dengue virus, 7431, Vero; how it was run: as §1
Zika virus [19] = assay: Antiviral activity against ZIKV FLR infected in Vero cells assessed as reduction in capsid protein level at 1 to 3 uM incubated for 48 hrs by Western blot analysis; type: functional, organism-based; settings: dose 1-3 µM; how it was run: as §4

## COc1cccc(/C=C/c2nc3ccc(N4CCOCC4)cc3c(=O)n2-c2cccc(C(C)(C)C)c2)n1
Zika virus [1]
  inhibition at 3 µM: 99%
Zika virus [2]
  EC50: 100 nM
U-87 MG
  CC50: > 20000 nM
Zika virus [3]
  Activity: 68%
Zika virus [4]
  Activity: 68%
Zika virus [5]
  Activity: Dose-Dependent Effect
Zika virus [6]
  Activity: >99.9%
Zika virus [7]
  inhibition at 1 µM: 97%
Zika virus [8]
  EC50: 230 nM
Zika virus [9]
  inhibition at 10 µM: > 99.9%
Zika virus [10]
  inhibition at 10 µM: 99.9%
Zika virus [11]
  Activity: Active
Zika virus [12]
  EC50: 180 nM
Dengue virus type 2
  EC50: 210 nM
Zika virus [13]
  Activity: Active
Zika virus [14]
  Activity: 68%
Zika virus [15]
  inhibition at 1 µM: 90%
Zika virus [16]
  inhibition at 0.3 µM: 90%
Zika virus [17]
  EC50: 86 nM
Zika virus [18]
  Activity: Active
Dengue virus type 3
  EC50: 120 nM
Zika virus [19]
  Activity: Active
